# Test results: publication PMC8905529 (RSC Chemical Biology, 2022)
# Where a SMILES comes first, the peptide text is derived from it. [ ]: non-standard residue; d: D form. Cha = N[C@@H](CC1CCCCC1)C(=O)O; hLeu = CC(C)CC[C@H](N)C(=O)O
# How the values were obtained:
# [1] = test system: trypsin; assay: Enzymatic; type: in vitro ADME; conditions: trypsin in PBS, pH 7.4
# How it was run: (§1)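 Test peptide at 0.33 mM final in PBS (pH 7.4) with trypsin or chymotrypsin at 0.05 μg mL−1 final. Incubated at 37 °C with shaking (200 rpm) for 24 h. Fragments were identified by MALDI-TOF MS and ESI-TOF LC-MS.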
# [2] = test system: chymotrypsin; assay: Enzymatic; type: in vitro ADME; conditions: chymotrypsin in PBS, pH 7.4
# How it was run: as §1
# [3] = molecular target: T1, ComD1 receptor (Streptococcus pneumoniae serotype 2, UniProt A0A0H2ZM50); assay: β-galactosidase competitive inhibition reporter assay, D39pcomX::lacZ; type: cell-based
# T1 sequence (A0A0H2ZM50 1-441): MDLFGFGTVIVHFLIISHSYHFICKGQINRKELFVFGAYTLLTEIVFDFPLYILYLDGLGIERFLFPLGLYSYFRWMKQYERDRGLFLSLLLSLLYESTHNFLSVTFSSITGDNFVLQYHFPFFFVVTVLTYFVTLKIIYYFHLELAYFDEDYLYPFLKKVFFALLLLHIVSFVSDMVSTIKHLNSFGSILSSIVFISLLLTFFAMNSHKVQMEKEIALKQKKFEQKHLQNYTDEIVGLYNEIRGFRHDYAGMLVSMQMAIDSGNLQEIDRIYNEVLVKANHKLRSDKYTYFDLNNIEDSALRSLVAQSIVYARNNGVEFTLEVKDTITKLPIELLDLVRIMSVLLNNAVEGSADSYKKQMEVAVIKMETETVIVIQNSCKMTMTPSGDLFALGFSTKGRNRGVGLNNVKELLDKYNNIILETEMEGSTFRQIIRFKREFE
# How it was run: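 Early-exponential D39pcomX::lacZ in THY (OD600 0.30–0.35) was incubated 30 min at 37 °C. Cells were then Triton X-100-lysed and given ONPG (0.4 mg mL−1) for 3 h at 37 °C, quenched with sodium carbonate, and read at OD420/550 for Miller units.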
# [4] = molecular target: T1, ComD1 receptor; assay: β-galactosidase activation reporter assay, D39pcomX::lacZ; type: cell-based
# How it was run: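 D39pcomX::lacZ was grown on THY agar (5% horse serum, 4 μg mL−1 chloramphenicol), then in THY overnight, diluted 1:50 and grown to OD600 0.30–0.35. […] After 30 min at 37 °C, cells were lysed with Triton X-100 and given ONPG (0.4 mg mL−1, pH 7.0) for 3 h. Reads: OD420/550, Miller units; EC50 by nonlinear regression.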
smiles,measurement,setting,value
CC[C@H](C)[C@H](NC(=O)[C@H](Cc1ccccc1)NC(=O)[C@H](CC(=O)O)NC(=O)[C@H](CCCNC(=N)N)NC(=O)[C@H](Cc1ccccc1)NC(=O)[C@H](CC1CCCCC1)NC(=O)[C@H](CCCCN)NC(=O)[C@H](CO)NC(=O)[C@H](CC(C)C)NC(=O)[C@H](CCCNC(=N)N)NC(=O)[C@H](CCSC)NC(=O)[C@H](C)N)C(=O)N[C@@H](CC(C)C)C(=O)N[C@@H](CCC(N)=O)C(=O)N[C@@H](CCCNC(=N)N)C(=O)N[C@@H](CCCCN)C(=O)N[C@@H](CCCCN)C(=O)O [CSP1-E1A/F7Cha] (H-AMRLSK[Cha]FRDFILQRKK-OH),half-life at 0.33 mM,[1],4 h
same,half-life at 0.33 mM,[2],4 h
same,IC50,[3],0.036 µM
CSCC[C@H](NC(=O)[C@H](C)N)C(=O)N[C@@H](CCCNC(=N)N)C(=O)N[C@@H](CC(C)C)C(=O)N[C@@H](CO)C(=O)N[C@@H](CCCCN)C(=O)N[C@@H](CC1CCCCC1)C(=O)N[C@@H](Cc1ccccc1)C(=O)N[C@@H](CCCNC(=N)N)C(=O)N[C@@H](CC(=O)O)C(=O)N[C@@H](Cc1ccccc1)C(=O)N[C@@H](CCC(C)C)C(=O)N[C@@H](CC(C)C)C(=O)N[C@@H](CCC(N)=O)C(=O)N[C@@H](CCCNC(=N)N)C(=O)N[C@@H](CCCCN)C(=O)N[C@@H](CCCCN)C(=O)O [CSP1-E1A/F7Cha/I12HLeu] (H-AMRLSK[Cha]FRDF[hLeu]LQRKK-OH),IC50,[3],0.057 µM
CSCC[C@H](NC(=O)[C@H](C)N)C(=O)N[C@@H](CCCNC(=N)N)C(=O)N[C@@H](CC(C)C)C(=O)N[C@@H](CO)C(=O)N[C@@H](CCCCN)C(=O)N[C@@H](CC1CCCCC1)C(=O)N[C@@H](Cc1ccccc1)C(=O)N[C@@H](CCCNC(=N)N)C(=O)N[C@@H](CC(=O)O)C(=O)N[C@@H](Cc1ccccc1)C(=O)N[C@@H](CC1CCCCC1)C(=O)N[C@@H](CC(C)C)C(=O)N[C@@H](CCC(N)=O)C(=O)N[C@@H](CCCNC(=N)N)C(=O)N[C@@H](CCCCN)C(=O)N[C@@H](CCCCN)C(=O)O [CSP1-E1A/F7Cha/I12Cha] (H-AMRLSK[Cha]FRDF[Cha]LQRKK-OH),IC50,[3],0.072 µM
"CC[C@H](C)[C@H](NC(=O)[C@H](Cc1ccccc1)NC(=O)[C@H](CC(=O)O)NC(=O)[C@H](CCCNC(=N)N)NC(=O)[C@H](Cc1ccccc1)NC(=O)[C@H](Cc1ccccc1)NC(=O)[C@H](CCCCN)NC(=O)[C@H](CO)NC(=O)[C@H](CC(C)C)NC(=O)[C@H](CCCNC(=N)N)NC(=O)[C@H](CCSC)NC(=O)[C@@H](N)CCC(=O)O)C(=O)N[C@@H](CC(C)C)C(=O)N[C@@H](CCC(N)=O)C(=O)N[C@@H](CCCNC(=N)N)C(=O)N[C@@H](CCCCN)C(=O)N[C@@H](CCCCN)C(=O)O [CSP1, reference compound]",half-life at 0.33 mM,[1],0.5 h
same,half-life at 0.33 mM,[2],1 h
CC[C@H](C)[C@H](NC(=O)[C@H](Cc1ccccc1)NC(=O)[C@H](CC(=O)O)NC(=O)[C@H](CCCNC(=N)N)NC(=O)[C@H](Cc1ccccc1)NC(=O)[C@H](CCC(C)C)NC(=O)[C@H](CCCCN)NC(=O)[C@H](CO)NC(=O)[C@H](CC(C)C)NC(=O)[C@H](CCCNC(=N)N)NC(=O)[C@H](CCSC)NC(=O)[C@H](C)N)C(=O)N[C@@H](CC(C)C)C(=O)N[C@@H](CCC(N)=O)C(=O)N[C@@H](CCCNC(=N)N)C(=O)N[C@@H](CCCCN)C(=O)N[C@@H](CCCCN)C(=O)O [CSP1-E1A/F7HLeu] (H-AMRLSK[hLeu]FRDFILQRKK-OH),IC50,[3],0.072 µM
CSCC[C@H](NC(=O)[C@@H](N)CCC(=O)O)C(=O)N[C@@H](CCCNC(=N)N)C(=O)N[C@@H](CC(C)C)C(=O)N[C@@H](CO)C(=O)N[C@@H](CCCCN)C(=O)N[C@@H](CC1CCCCC1)C(=O)N[C@@H](Cc1ccccc1)C(=O)N[C@@H](CCCNC(=N)N)C(=O)N[C@@H](CC(=O)O)C(=O)N[C@@H](Cc1ccccc1)C(=O)N[C@@H](CC1CCCCC1)C(=O)N[C@@H](CC(C)C)C(=O)N[C@@H](CCC(N)=O)C(=O)N[C@@H](CCCNC(=N)N)C(=O)N[C@@H](CCCCN)C(=O)N[C@@H](CCCCN)C(=O)O [CSP1-F7Cha/I12Cha] (H-EMRLSK[Cha]FRDF[Cha]LQRKK-OH),EC50,[4],< 0.001 µM
same,half-life at 0.33 mM,[1],3 h
same,half-life at 0.33 mM,[2],6 h
